ChEMBL document CHEMBL1121715, “New antiarrhythmic agents. 4. 1'-(Aminoalkyl)-1,2,3,4-tetrahydronaphthalene-1-spiro-3'-pyrrolidine-2',5'-dione derivatives” (J Med Chem, 1981)

Key:
Mus musculus [1] = organism: Mus musculus; experiment: Percentage toxicity measured as ataxia.; type: organism-based; conditions: in vivo
Method in brief: (§1)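 Mice (groups of 10) were dosed sc with drug in 0.9% saline and watched for 20 min for overt toxicity (ataxia, convulsions, loss of righting reflex, death) before chloroform exposure.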

[2] = Percentage toxicity measured as death of mice.; type: organism-based; parameters: concentration or dose not given beside the values; conditions: mouse, in vivo; read-out: Death
Mus musculus [3] = organism: Mus musculus; experiment: Percentage toxicity measured as loss of righting reflex.; type: organism-based; conditions: in vivo; method in brief: as §1
Mus musculus [4] = experiment: Ataxia was measured in mice after sc administration at given dose; type: functional
Method in brief: (§2)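 Mice in groups of 10 received drug sc in 0.9% saline and were watched 20 min for overt toxicity before chloroform exposure. At least three doses were given.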

Mus musculus [5] = experiment: Protection against chloroform induced arrhythmias was measured in mice after sc administration at given dose; type: functional
Method in brief: (§3)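 Groups of 10 unanesthetized mice got sc injection of drug in 0.9% saline. After 20 min observation they were placed one by one in chloroform-vapor-saturated air. When breathing stopped, the thorax was opened and the heart inspected by eye; coordinated ventricular contractions counted as protected.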

Mus musculus [6] = experiment: Protection against chloroform induced arrhythmias in mice after subcutaneous administration at 100 mg/kg dose.; type: functional; method in brief: as §3
Mus musculus [7] = organism: Mus musculus; experiment: Percentage toxicity measured as convulsions.; type: organism-based; conditions: in vivo; method in brief: as §1
Canis familiaris [8] = experiment: MABP value was measured in anesthetized dog at 0.32+/-0.11 dose.; type: functional, Canis lupus familiaris
Canis familiaris [9] = organism: Canis familiaris; experiment: The dose at which toxicity was measured.; type: organism-based, Canis lupus familiaris; conditions: dog, in vivo
Method in brief: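 Adult female dogs (6.7–14.5 kg) had two-stage ligation of the left anterior descending coronary artery the day before testing. After control ventricular rate, % ectopic beats and mean arterial pressure were recorded, the drug (HCl salt, isotonic solution) was infused iv without anesthesia at 0.1, 0.5 or 1.0 (mg/kg)/min, mostly 0.5. Infusion continued until the arrhythmia was abolished or cardiovascular/CNS toxicity appeared. Cumulative dose is given in mmol/kg; toxicity included convulsion and P-R prolongation ≥25%.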

Canis familiaris [10] = experiment: Ventricular rate was measured in anesthetized dog at 0.32+/-0.11 dose; type: functional, Canis lupus familiaris, Heart; conditions: in the assay text read “unanesthetized” for “anesthetized”
Method in brief: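 Adult female dogs (6.7–14.5 kg) had ventricular arrhythmias from two-stage ligation of the left anterior descending coronary artery the day before. Ventricular rate (bpm) was read at maximal antiarrhythmic effect against cumulative dose.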

Mus musculus [11] = experiment: Protection against chloroform induced arrhythmias was measured in mice after sc administration at given dose.; type: functional; method in brief: as §3
Mus musculus [12] = experiment: Ataxia was measured in mice after sc administration at given dose.; type: functional; method in brief: as §2
Canis familiaris [13] = experiment: % ectopic beats was measured in unanesthetized dog at 0.32+/-0.11 dose; 2+/-2
[14] = Mus musculus, sc, read-out: ED50

Compound | Ataxia (Mus musculus [1]) | mortality [2] | Loss of righting reflex (Mus musculus [3]) | ED50 (Mus musculus [4]) | ED50 (Mus musculus [5]) | Protection (Mus musculus [6]) | Convulsion (Mus musculus [7]) | MABP (Canis familiaris [8]) | Cumulative dose (Canis familiaris [9]) | Ventricular rate (Canis familiaris [10]) | ED50 (Mus musculus [11]; [14]) | ED50 (Mus musculus [12]) | Ectopic beats (Canis familiaris [13]) | ED50 (Mus musculus [11]) | Protection (Mus musculus [6]; 100 mg/kg)
CCN(CC)CCCN1C(=O)CC2(CCCc3ccc(Cl)cc32)C1=O (stereo not drawn) | 100% | 0% | 0% | 110 µmol/kg | 160 µmol/kg | 90% | 0% | – | – | – | – | – | – | – | –
CCN(CC)CCCN1C(=O)CC2(CCCc3ccccc32)C1=O (stereo not drawn) | 100% | 0% | 0% | 190 µmol/kg | 200 µmol/kg | 80% | 0% | – | – | – | – | – | – | – | –
COc1ccc2c(c1)CCCC21CC(=O)N(CCCN(C)C)C1=O (stereo not drawn) | 100% | 0% | 0% | – | – | 0% | 0% | – | – | – | – | – | – | – | –
CCN(CC)CCCCN1C(=O)CC2(CCCc3ccccc32)C1=O (stereo not drawn) | 100% | 0% | 0% | 180 µmol/kg | 180 µmol/kg | 90% | 0% | – | – | – | – | – | – | – | –
CN(CCO)CCCN1C(=O)CC2(CCCc3ccccc32)C1=O (stereo not drawn) | 0% | 0% | 0% | 760 µmol/kg | 560 µmol/kg | 30% | 0% | – | – | – | – | – | – | – | –
CCN(CC)C(C)CCN1C(=O)CC2(CCCc3cc(OC)ccc32)C1=O (stereo not drawn) | 60% | 0% | 0% | – | – | 0% | 0% | – | – | – | – | – | – | – | –
CN(CCO)CCN1C(=O)CC2(CCc3ccccc3C2)C1=O (stereo not drawn) | 100% | 0% | 0% | – | – | 30% | 40% | – | – | – | – | – | – | – | –
O=C1NC(=O)C(C2CCc3ccccc3C2)N1 (stereo not drawn) | 0% | 0% | 0% | – | – | 20% | 0% | – | – | – | – | – | – | – | –
Cc1cccc(C)c1NC(=O)C(C)N (stereo not drawn) [TOCAINIDE] | 10% | 0% | 0% | – | – | 20% | 0% | 108 mmHg | 0.3 | 148 beats min-1 | 1300 µmol/kg | 760 µmol/kg | 2% | – | –
CCN(CC)C(C)CN1C(=O)CC2(CCCc3ccc(O)cc32)C1=O (stereo not drawn) | 50% | 0% | 0% | – | – | 60% | 0% | – | – | – | – | – | – | – | –
CCN(CC)CCCN1C(=O)CC(c2ccccc2)C1=O (stereo not drawn) | 0% | 0% | 0% | – | – | 30% | 0% | – | – | – | – | – | – | – | –
O=C1CC2(CCCc3ccccc32)C(=O)N1CCCN1CCOCC1 (stereo not drawn) | 100% | 0% | 0% | – | – | 20% | 0% | – | – | – | – | – | – | – | –
CCN(CC)C(C)CN1C(=O)CC2(CCCc3ccccc32)C1=O (stereo not drawn) | 100% | 0% | 0% | – | – | 50% | 100% | – | – | – | – | – | – | – | –
CCN(CC)C(C)CCN1C(=O)CC2(CCCc3ccc(O)cc32)C1=O (stereo not drawn) | 100% | 20% | 100% | 80 µmol/kg | 80 µmol/kg | 80% | 100% | – | – | – | – | – | – | – | –
COCCN(C)CCCN1C(=O)CC2(CCCc3ccccc32)C1=O (stereo not drawn) | 100% | 0% | 100% | – | – | 30% | 100% | – | – | – | – | – | – | – | –
CCCC1(c2ccccc2)CC(=O)N(CCN(C)C)C1=O (stereo not drawn) | 100% | 0% | 0% | – | – | 40% | 0% | – | – | – | 390 µmol/kg | 270 µmol/kg | – | – | –
CCN(CC)CCCCN1C(=O)CC2(CCCc3cc(O)ccc32)C1=O (stereo not drawn) | 0% | 0% | 0% | – | – | 70% | 0% | – | – | – | 260 µmol/kg | – | – | – | –
CCN(CC)CCCCCN1C(=O)CC2(CCCc3ccccc32)C1=O (single isomer, unassigned; (-)) | 100% | – | – | – | – | – | 30% | – | – | – | – | – | – | 160 µmol/kg | 90%
CCN(CC)C(C)CCN1C(=O)CC2(CCCc3ccccc32)C1=O (stereo not drawn) | 100% | 0% | 0% | – | – | 40% | 0% | – | – | – | – | – | – | – | –
COc1ccc2c(c1)CCCC21CC(=O)N(CCN(C)C)C1=O (stereo not drawn) | 100% | 0% | 0% | – | – | 20% | 0% | – | – | – | – | – | – | – | –
CCN(CC)CCCN1C(=O)CC2(CCCc3ccc(C)cc32)C1=O (stereo not drawn) | 0% | 0% | 0% | – | 210 µmol/kg | 70% | 0% | – | – | – | – | – | – | – | –
CCN(CC)CCCN1C(=O)CC2(CCCc3cc(OC)ccc32)C1=O (stereo not drawn) | 100% | 0% | 0% | – | – | 40% | – | – | – | – | – | – | – | – | –
CCN(CC)CCCCCN1C(=O)CC2(CCCc3ccccc32)C1=O (racemic) | 0% | 0% | 0% | – | – | – | 0% | – | – | – | 240 µmol/kg | – | – | – | 80%
NCCCCCN1C(=O)CC2(CCCc3ccccc32)C1=O (stereo not drawn) | 0% | 0% | 0% | – | – | 20% | 0% | – | – | – | – | – | – | – | –
CCN(CC)CCCN1C(=O)CC2(CCCc3ccc(OC(C)C)cc32)C1=O (stereo not drawn) | 100% | 0% | 0% | 110 µmol/kg | 140 µmol/kg | 90% | 100% | – | – | – | – | – | – | – | –
CN(CCO)CCN1C(=O)CC2(CCCc3ccccc32)C1=O (stereo not drawn) | 0% | 0% | 0% | – | – | 30% | 0% | – | – | – | – | – | – | – | –
CN(CCO)CCCCN1C(=O)CC2(CCCc3ccccc32)C1=O (stereo not drawn) | 0% | 0% | 0% | – | – | 10% | 0% | – | – | – | – | – | – | – | –
CCN(CC)CCCCCN1C(=O)CC2(CCCc3ccccc32)C1=O (single isomer, unassigned; (+)) | – | – | – | – | – | – | – | – | – | – | – | – | – | 210 µmol/kg | 50%
